Assay [1] relates to Caudate-putamen. Put plainly: In vivo displacement of [3H]Nemonapride from dopamine D4 receptor in Sprague-Dawley rat medial part of caudate putamen at 13.75 mg/kg, ip qd for 28 days by autoradiography relative to control. It is filed as functional. The settings on record: route intraperitoneal. For orientation: Displacement assays read how much labelled ligand stays bound in the presence of the test substance.

Assay [2] is described as follows: In vivo displacement of [3H]Ketanserin from 5HT2A receptor in Sprague-Dawley rat entorhinal cortex at 13.75 mg/kg, ip qd for 28 days by autoradiography relative to control. Type of assay: functional. Conditions: route intraperitoneal. Summed up: (§1)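 Rats (male Sprague-Dawley, N = 8/group) given daily ip injections for 28 days versus vehicle. Brain sections preincubated 1 h RT in 50 mM Tris-HCl pH 7.7, then 1 h RT with 3.0 nM [3H]ketanserin plus 1 μM prazosin and 100 nM tetrabenazine. Nonspecific: 1 μM methysergide. Washes 2 × 30 min ice-cold. Readout fmol/mg tissue as % of control, mean ± SEM.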

Assay [3] addresses T1, Serotonin 1a (5-HT1a) receptor/Adrenergic receptor alpha-1 (Rattus norvegicus) (UniProt P15823+P23944+P43140+P19327). Put plainly: In vivo displacement of [3H]8-OH-DPAT from 5HT1A receptor in Sprague-Dawley rat entorhinal cortex at 13.75 mg/kg, ip qd for 28 days by autoradiography relative to control. It is filed as functional, organism-based. On the set-up: dose 13.75 mg/kg. Summed up: (§2)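 Male Sprague-Dawley rats (200−225 g, N = 8/group) dosed ip once daily for 28 days, vehicle controls, decapitated; 10 μm frozen coronal sections. Preincubation 1 h RT in 50 mM Tris-HCl pH 7.6, 0.1% ascorbic acid, 4 mM CaCl2, 10 μM pargyline; then 1 h RT with 2.0 nM [3H]8-OH-DPAT. Nonspecific: 1 μM 5-HT. Saturating conditions; binding in fmol/mg tissue, % of control, mean ± SEM.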

Assay [4] addresses T1, Serotonin 1a (5-HT1a) receptor/Adrenergic receptor alpha-1 (Rattus norvegicus). Put plainly: In vivo displacement of [3H]8-OH-DPAT from 5HT1A receptor in Sprague-Dawley rat dorsolateral frontal cortex at 13.75 mg/kg, ip qd for 28 days by autoradiography relative to control. Type of assay: functional, organism-based. Details: dose 13.75 mg/kg. Summed up: as §2
The nature of assay [5]: In vivo displacement of [3H]Ketanserin from 5HT2A receptor in Sprague-Dawley rat medial-prefrontal cortex at 13.75 mg/kg, ip qd for 28 days by autoradiography relative to control. Type of assay: functional. Conditions: route intraperitoneal. Summed up:
as §1

In a further assay the test system is Hippocampus. Put plainly: In vivo displacement of [3H]8-OH-DPAT from 5HT1A receptor in Sprague-Dawley rat hippocampus CA1 region at 13.75 mg/kg, ip qd for 28 days by autoradiography relative to control. Type of assay: functional. The settings on record: route intraperitoneal. Summed up: as §2
A short description of assay [6]: In vivo displacement of [3H]SCH-23390 from dopamine D1 receptor in Sprague-Dawley rat dorsolateral frontal cortex at 13.75 mg/kg, ip qd for 28 days by autoradiography relative to control. Type of assay: functional. The settings on record: route intraperitoneal. Summed up:
(§3)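 Forebrain sections from male Sprague-Dawley rats (N = 8/group) after 28 days of daily ip injections versus vehicle. Incubation 1 h RT in 50 mM Tris-HCl pH 7.4, 120 mM NaCl, 5 mM KCl, 2 mM CaCl2, 1 mM MgCl2 with 1 nM [3H]SCH-23390 and 100 nM ketanserin. Nonspecific: 1 μM cis-flupenthixol. Saturating conditions; fmol/mg tissue, % of control.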

The target of assay [7] is D(2) dopamine receptor (Rattus norvegicus) (UniProt P61169). Put plainly: In vivo displacement of [3H]Nemonapride from dopamine D2 receptor in Sprague-Dawley rat entorhinal cortex at 13.75 mg/kg, ip qd for 28 days by autoradiography relative to control. Details: dose 13.75 mg/kg. Type of assay: functional, organism-based. A digest of the protocol:
(§4)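 Male Sprague-Dawley rats, N = 8/group, daily ip dosing for 28 days with vehicle controls; cryostat sections (10 μm) preincubated 1 h RT. Incubation 1 h RT in 50 mM Tris-HCl pH 7.4, 120 mM NaCl, 5 mM KCl, 2 mM CaCl2, 1 mM MgCl2 with 1 nM [3H]nemonapride, 0.5 μM DTG, 0.1 μM pindolol. Nonspecific: 10 μM S(−)-sulpiride. Values fmol/mg tissue, % of control.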

Assay [8] addresses T2, Alpha-2A adrenergic receptor (Homo sapiens, UniProt P08913).
T2 sequence (P08913 whole entry): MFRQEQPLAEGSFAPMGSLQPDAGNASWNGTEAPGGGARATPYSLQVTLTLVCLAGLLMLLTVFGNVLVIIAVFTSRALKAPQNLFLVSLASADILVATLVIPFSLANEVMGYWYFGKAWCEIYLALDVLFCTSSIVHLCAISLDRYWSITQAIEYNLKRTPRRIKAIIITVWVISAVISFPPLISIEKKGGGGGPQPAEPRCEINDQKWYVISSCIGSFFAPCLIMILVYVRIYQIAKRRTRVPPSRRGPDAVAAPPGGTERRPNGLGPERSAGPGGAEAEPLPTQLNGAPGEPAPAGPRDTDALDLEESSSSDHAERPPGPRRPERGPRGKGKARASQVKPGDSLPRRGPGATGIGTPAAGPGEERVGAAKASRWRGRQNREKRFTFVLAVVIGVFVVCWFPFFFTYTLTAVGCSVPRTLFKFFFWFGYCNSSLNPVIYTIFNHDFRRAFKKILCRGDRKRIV
Put plainly: Displacement of [3H]-MK-912 from human cloned adrenergic alpha2A receptor expressed in insect Sf9 membranes after 60 mins by liquid scintillation counting. It is filed as cell membranes. Summed up: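 Membranes from Sf9 cells expressing cloned human α2A-adrenoceptor. Nonspecific binding defined with 10 μM WB4101. Filtered on GF/C and counted by scintillation.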

Assay [9] can be described thus: In vivo displacement of [3H]SCH-23390 from dopamine D1 receptor in Sprague-Dawley rat entorhinal cortex at 13.75 mg/kg, ip qd for 28 days by autoradiography relative to control. Conditions: route intraperitoneal. It is filed as functional. A digest of the protocol:
as §3

The subject of assay [10] is Caudate-putamen. Put plainly: In vivo displacement of [3H]8-OH-DPAT from 5HT1A receptor in Sprague-Dawley rat lateral part of caudate putamen at 13.75 mg/kg, ip qd for 28 days by autoradiography relative to control. Conditions: route intraperitoneal. Type of assay: functional. A digest of the protocol: as §2
In assay [11] the test system is Caudate-putamen. Put plainly: In vivo displacement of [3H]SCH-23390 from dopamine D1 receptor in Sprague-Dawley rat medial part of caudate putamen at 13.75 mg/kg, ip qd for 28 days by autoradiography relative to control. The settings on record: route intraperitoneal. It is filed as functional. A digest of the protocol: as §3
Assay [12] deals with Caudate-putamen. Put plainly: In vivo displacement of [3H]Nemonapride from dopamine D2 receptor in Sprague-Dawley rat lateral of caudate putamen at 13.75 mg/kg, ip qd for 28 days by autoradiography relative to control. Type of assay: functional. Conditions: route intraperitoneal. A digest of the protocol:
as §4

Assay [13] has as its target D(2) dopamine receptor (Rattus norvegicus) (UniProt P61169). Put plainly: In vivo displacement of [3H]Nemonapride from dopamine D2 receptor in Sprague-Dawley rat medial-prefrontal cortex at 13.75 mg/kg, ip qd for 28 days by autoradiography relative to control. Type of assay: functional, organism-based. On the set-up: dose 13.75 mg/kg. A digest of the protocol: as §4

Assay [14] is described as follows: In vivo displacement of [3H]SCH-23390 from dopamine D1 receptor in Sprague-Dawley rat nucleus accumbens at 13.75 mg/kg, ip qd for 28 days by autoradiography relative to control. Type of assay: functional. Conditions: route intraperitoneal. Summed up:
as §3

Assay [15] can be described thus: In vivo displacement of [3H]Nemonapride from dopamine D4 receptor in Sprague-Dawley rat entorhinal cortex at 13.75 mg/kg, ip qd for 28 days by autoradiography relative to control. Type of assay: functional. Conditions: route intraperitoneal.
Assay [16] in a line: In vivo displacement of [3H]Nemonapride from dopamine D4 receptor in Sprague-Dawley rat medial-prefrontal cortex at 13.75 mg/kg, ip qd for 28 days by autoradiography relative to control. It is filed as functional. Conditions: route intraperitoneal.
The nature of assay [17]: In vivo displacement of [3H]Ketanserin from 5HT2A receptor in Sprague-Dawley rat nucleus accumbens at 13.75 mg/kg, ip qd for 28 days by autoradiography relative to control. Type of assay: functional. The settings on record: route intraperitoneal. Summed up:
as §1

Each structure is given as a SMILES string.

Sequence of D(2) dopamine receptor (Rattus norvegicus) (P61169 whole entry): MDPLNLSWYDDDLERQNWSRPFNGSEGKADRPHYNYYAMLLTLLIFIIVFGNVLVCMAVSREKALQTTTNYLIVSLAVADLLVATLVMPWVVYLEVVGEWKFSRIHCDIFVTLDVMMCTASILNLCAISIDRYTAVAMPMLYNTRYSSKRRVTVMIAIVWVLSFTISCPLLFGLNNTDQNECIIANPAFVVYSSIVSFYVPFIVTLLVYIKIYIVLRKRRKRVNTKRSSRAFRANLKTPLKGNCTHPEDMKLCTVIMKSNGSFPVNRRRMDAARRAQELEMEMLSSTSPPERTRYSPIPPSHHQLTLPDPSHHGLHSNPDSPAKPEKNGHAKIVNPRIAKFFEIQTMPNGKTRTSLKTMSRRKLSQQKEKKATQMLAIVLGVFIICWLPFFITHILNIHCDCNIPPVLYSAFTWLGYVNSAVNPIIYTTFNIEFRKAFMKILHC

As for `Clc1ccc2c(c1)N=C(N1CCNCC1)c1cccnc1O2`, the inhibition in vivo at 13.75 mg/kg in the assay on Caudate-putamen [1] is 166%; in assay [2], 90%; in assay [5], 56%; with Hippocampus, 95%; in assay [6], 95%; in assay [9] it was 96%. In addition, the inhibition in vivo at 13.75 mg/kg with Caudate-putamen [10] turned out to be 95%; in the assay on Caudate-putamen [11] it was 131%; in the assay on Caudate-putamen [12] it was 98%; in [14], 128%; in [15], 103%; in [16], 110%. Further, the inhibition in vivo at 13.75 mg/kg in assay [17] is 98%. Also, the inhibition came to 103% in assay [3], 141% in assay [4], 96% in assay [7] and 141% in assay [13]. In [8], this molecule yielded a Ki of 729 nM.

What is called inhibition in vivo is the relative decrease from the control value, in per cent. In general, inhibition refers to the relative decrease from the control value, in per cent. Usually Ki stands for a dissociation constant, usually derived from enzyme kinetics or from competition with a known ligand. A lower Ki goes with a stronger hold on the target.
